Consider 34 molecules from ChEMBL document CHEMBL3351969, “Chalcone based azacarboline analogues as novel antitubulin agents: design, synthesis, biological evaluation and molecular modelling studies” (Eur J Med Chem, 2014).

Holding throughout (assay type): functional
Assay [1] concerns THP-1. The experiment in a line: Cytotoxicity against human THP1 cells assessed as growth inhibition at 50 uM after 48 hrs by sulforhodamine B assay. Conditions: for inhibition of growth at 50 µM: THP-1, 48 h, read-out: GI. A digest of the protocol:
(§1)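 Single-point SRB screen at 50 µM. Cells were seeded and grown 24 h at 37°C in a CO2 incubator, then exposed to compound in complete medium for 48 h. Cells were fixed with 50% TCA for 1 h at 4°C, water-washed, and stained with 0.4% SRB in 1% acetic acid for 30 min. After 1% TCA washes, dye was dissolved in Tris-HCl (0.01 M, pH 10.4) and OD read at 540 nm.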
A general note: In SRB staining, fixed cells bind dye roughly in proportion to their protein.

For assay [2], the system named is COLO 205. The assay is described as follows: Cytotoxicity against human COLO205 cells assessed as growth inhibition at 50 uM after 48 hrs by sulforhodamine B assay. To be noted: for inhibition of growth at 50 µM: COLO 205, 48 h, read-out: GI. A digest of the protocol:
as §1

The nature of assay [3]: (§2) Cytotoxicity against human HCT116 cells assessed as growth inhibition at 50 uM after 48 hrs by sulforhodamine B assay. To be noted: HCT-116, 48 h, read-out: GI. The gist of the method: as §1
The subject of assay [4] is A549. The assay is described as follows: Cytotoxicity against human A549 cells assessed as growth inhibition at 50 uM after 48 hrs by sulforhodamine B assay. To be noted: for inhibition of growth at 50 µM: A549, 48 h, read-out: GI. The gist of the method: as §1
Assay [5] relates to HCT-116. The description is as §2. The gist of the method: as §1

Active and inactive are the calls of the source. No cut-off for these calls is given here.

On to `COc1cc(-c2cc3c4c(I)cccc4n(C(C)=O)c3nn2)cc(OC)c1OC`, for which the inhibition of growth at 50 µM came out at 40% in assay [1], 24% in assay [2], 23% in assay [3] and 19% in assay [4].

With `CC(=O)Nc1cccc(-c2cc3c4ccccc4n(C(C)=O)c3nn2)c1`, the figures for the inhibition of growth at 50 µM in assay [1], in assay [2] and in assay [3] were 49%, 47% and 48%, respectively. Further, in assay [4], the “growth inhibition (GI)” value was “inactive”.

For the molecule `CC(=O)n1c2cccc(Br)c2c2cc(-c3ccc(Cl)cc3)nnc21`, the “growth inhibition (GI)” value in assay [1], in assay [2], in assay [5] and in assay [4] was “inactive” in each case.

In the case of `CC(=O)n1c2cccc(Cl)c2c2cc(-c3ccccc3)nnc21`, the inhibition of growth at 50 µM in assay [1] amounted to 50%; in assay [2], 22%; in assay [3], 29%. For the same molecule, the “growth inhibition (GI)” value in assay [4] was “inactive”.

With `CC(=O)n1c2cccc(Br)c2c2cc(-c3ccccc3)nnc21`, the inhibition of growth at 50 µM in assay [1] was found to be 27%. Also, the “growth inhibition (GI)” value in assay [2], in assay [5] and in assay [4] was “inactive” each time.

Regarding `CC(=O)n1c2cc(Br)cc(Br)c2c2cc(-c3ccc(Br)cc3)nnc21`, the “growth inhibition (GI)” value in assay [1], in assay [2], in assay [5] and in assay [4] was “inactive” in each case.

For `CC(=O)n1c2cccc(Br)c2c2cc(-c3ccc(Br)cc3)nnc21`, the “growth inhibition (GI)” value in assay [1], in assay [2], in assay [5] and in assay [4] was “inactive” throughout.

Regarding `CC(=O)n1c2cccc(Cl)c2c2cc(-c3ccc(Br)cc3)nnc21`, the inhibition of growth at 50 µM in assay [1] was 15%; in assay [2], 10%. Also, the “growth inhibition (GI)” value in assay [5] and in assay [4] was “inactive” each time.

On to `CC(=O)n1c2cccc(Cl)c2c2cc(-c3ccc(Cl)cc3)nnc21`, for which the inhibition of growth at 50 µM in assay [1] amounted to 19%; in assay [2] it was 12%; in assay [3], 17%; in assay [4], 5%.

For the molecule `CC(=O)n1c2cccc(I)c2c2cc(-c3cccc4ccccc34)nnc21`, the inhibition of growth at 50 µM in assay [1] was 29%. Further, the “growth inhibition (GI)” value in assay [2], in assay [5] and in assay [4] was “inactive” each time.

`CC(=O)n1c2cc(Br)cc(Br)c2c2cc(-c3ccc(F)cc3)nnc21`: the “growth inhibition (GI)” value in assay [1], in assay [2], in assay [5] and in assay [4] was “inactive” throughout.

`CC(=O)n1c2cccc(I)c2c2cc(-c3ccc(Br)cc3)nnc21`: the “growth inhibition (GI)” value in assay [1], in assay [2], in assay [5] and in assay [4] was “inactive” in each case.

As to `CC(=O)n1c2cccc(Br)c2c2cc(-c3ccc([N+](=O)[O-])cc3)nnc21`, the “growth inhibition (GI)” value in assay [1], in assay [2], in assay [5] and in assay [4] was “inactive” each time.

As for `COc1ccc(-c2cc3c4c(Br)cccc4n(C(C)=O)c3nn2)cc1OC`, the inhibition of growth at 50 µM in assay [1] was 51%; in assay [2], 21%; in assay [3], 23%; in assay [4], 11%.

On to `CC(=O)n1c2cc(Br)cc(Br)c2c2cc(-c3cccc4ccccc34)nnc21`, for which, in assay [1], the inhibition of growth at 50 µM is 24%. The “growth inhibition (GI)” value in assay [2], in assay [5] and in assay [4] was “inactive” each time.

Take `CC(=O)n1c2cccc(I)c2c2cc(-c3ccc([N+](=O)[O-])cc3)nnc21`: the “growth inhibition (GI)” value in assay [1], in assay [2], in assay [5] and in assay [4] was “inactive” in each case.

Regarding `CC(=O)n1c2cc(Br)cc(Br)c2c2cc(-c3ccc4ccccc4c3)nnc21`, the inhibition of growth at 50 µM in assay [1] is 26%. Further, the “growth inhibition (GI)” value in assay [2], in assay [5] and in assay [4] was “inactive” throughout.

For `CC(=O)Nc1ccccc1-c1cc2c3ccccc3n(C(C)=O)c2nn1`, the inhibition of growth at 50 µM is 51% in assay [1], 50% in assay [2] and 49% in assay [3]. Also, the “growth inhibition (GI)” value in assay [4] was “inactive”.

For `CC(=O)n1c2cccc(Br)c2c2cc(-c3ccc4ccccc4c3)nnc21`, the inhibition of growth at 50 µM is 40% in assay [1], 14% in assay [2], 18% in assay [3] and 8% in assay [4].

Turning to `COc1ccc(-c2cc3c4c(I)cccc4n(C(C)=O)c3nn2)cc1`, the results for the inhibition of growth at 50 µM in assay [1] and in assay [2] were 22% and 9%, respectively. The “growth inhibition (GI)” value in assay [5] and in assay [4] was “inactive” throughout.

For the molecule `CC(=O)n1c2ccccc2c2cc(-c3ccc([N+](=O)[O-])cc3)nnc21`, the inhibition of growth at 50 µM in assay [1] was determined as 19%; in assay [2], 17%; in assay [3], 19%. In addition, in assay [4], the “growth inhibition (GI)” value was “inactive”.

Regarding `COc1ccc(-c2cc3c4c(I)cccc4n(C(C)=O)c3nn2)cc1OC`, the inhibition of growth at 50 µM in assay [1] was found to be 33%; in assay [2] it was 14%; in assay [3], 13%; in assay [4] it was 11%.

Turning to `CC(=O)n1c2cccc(Cl)c2c2cc(-c3ccc[nH]3)nnc21`, the inhibition of growth at 50 µM in assay [1] was 53%; in assay [2], 34%; in assay [3] it was 37%; in assay [4], 16%.

`CC(=O)n1c2ccccc2c2cc(-c3ccc(Br)cc3)nnc21`: the inhibition of growth at 50 µM in assay [1] is 25%; in assay [2], 20%; in assay [3], 24%. The “growth inhibition (GI)” value in assay [4] was “inactive”.

For the molecule `COc1ccc(-c2cc3c4c(Br)cccc4n(C(C)=O)c3nn2)cc1`, the inhibition of growth at 50 µM was determined as 35% in assay [1], 10% in assay [2], 17% in assay [3] and 7% in assay [4].

In the case of `CC(=O)n1c2cccc(I)c2c2cc(-c3ccc4ccccc4c3)nnc21`, in assay [1], the inhibition of growth at 50 µM is 25%. Moreover, the “growth inhibition (GI)” value in assay [2], in assay [5] and in assay [4] was “inactive” throughout.

For the molecule `CC(=O)n1c2ccccc2c2cc(-c3ccc(F)cc3)nnc21`, the inhibition of growth at 50 µM is 42% in assay [1], 40% in assay [2] and 36% in assay [3]. Moreover, in assay [4], the “growth inhibition (GI)” value is “inactive”.

For the molecule `CC(=O)n1c2cccc(Cl)c2c2cc(-c3ccc([N+](=O)[O-])cc3)nnc21`, the inhibition of growth at 50 µM in assay [1] is 14%. Also, the “growth inhibition (GI)” value in assay [2], in assay [5] and in assay [4] was “inactive” each time.

On to `CC(=O)n1c2ccccc2c2cc(-c3ccc(Cl)cc3)nnc21`, for which the inhibition of growth at 50 µM in assay [1] came to 39%; in assay [2], 35%; in assay [3] it was 35%. Besides, the “growth inhibition (GI)” value in assay [4] was “inactive”.

Take `CC(=O)n1c2cccc(I)c2c2cc(-c3ccc(Cl)cc3)nnc21`: the “growth inhibition (GI)” value in assay [1], in assay [2], in assay [5] and in assay [4] was “inactive” each time.

As for `CC(=O)n1c2cccc(Br)c2c2cc(-c3cccc4ccccc34)nnc21`, the inhibition of growth at 50 µM in assay [1] is 44%; in assay [2] it was 12%; in assay [3], 18%; in assay [4], 9%.

As to `CC(=O)n1c2cccc(I)c2c2cc(-c3ccccc3)nnc21`, the inhibition of growth at 50 µM in assay [1] was 20%. In addition, the “growth inhibition (GI)” value in assay [2], in assay [5] and in assay [4] was “inactive” throughout.

In the case of `CC(=O)n1c2cc(Br)cc(Br)c2c2cc(-c3ccccc3)nnc21`, in assay [1], the inhibition of growth at 50 µM worked out at 21%. Further, the “growth inhibition (GI)” value in assay [2], in assay [5] and in assay [4] was “inactive” each time.

With `COc1cc(-c2cc3c4c(Br)cccc4n(C(C)=O)c3nn2)cc(OC)c1OC`, the inhibition of growth at 50 µM in assay [1] was 59%; in assay [2], 36%; in assay [3], 43%; in assay [4], 17%.
